Results pooled from the literature.
Compare with care: the assays were run in different laboratories.
Target: Serine/threonine-protein kinase Chk1 (CHEK1, Homo sapiens, UniProt O14757)
One construct used (O14757 1-476): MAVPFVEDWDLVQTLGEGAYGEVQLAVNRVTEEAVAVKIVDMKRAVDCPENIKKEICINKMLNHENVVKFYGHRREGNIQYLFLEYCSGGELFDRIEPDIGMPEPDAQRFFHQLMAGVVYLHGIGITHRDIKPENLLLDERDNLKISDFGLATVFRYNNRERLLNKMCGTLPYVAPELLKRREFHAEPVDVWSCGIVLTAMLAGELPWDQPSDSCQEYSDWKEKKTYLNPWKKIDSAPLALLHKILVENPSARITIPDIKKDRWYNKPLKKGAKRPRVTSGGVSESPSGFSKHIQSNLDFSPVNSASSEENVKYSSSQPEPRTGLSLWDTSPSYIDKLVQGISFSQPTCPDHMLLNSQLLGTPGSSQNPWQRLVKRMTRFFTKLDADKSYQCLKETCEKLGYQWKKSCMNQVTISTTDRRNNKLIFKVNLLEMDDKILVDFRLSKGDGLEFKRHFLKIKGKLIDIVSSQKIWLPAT

| Compound | assay | setting | measurement | value |
| --- | --- | --- | --- | --- |
| CC#CC(=O)N1CCC[C@H]1c1nc(-c2ccc(C(=O)Nc3ccccn3)cc2)c2c(N)nccn12 | enzyme activity, inhibitor | 1 µM | inhibition | 20% |
| COc1ccc2oc(-c3ccc4nc(N)oc4c3)c/c(=N\c3ccccc3NC(=O)CCN)c2c1 | binding | 1 µM | remaining binding | 87% |
| C#Cc1cnc(Nc2ccnc(CO)c2)nc1Nc1ccccc1S(C)(=O)=NC#N (stereo not drawn) | cell-free assay | 1 µM | remaining signal | 38% |
| C[C@H]1CC[C@H](n2c3cnccc3c3cnc(Nc4ccc5c(n4)CCN(C(=O)CO)C5)nc32)CC1 | cell-free assay | 1 µM | remaining signal | 93% |
| C=CC(=O)N1CCC[C@@H](n2nc(-c3ccc(Oc4ccccc4)cc3)c3c(N)ncnc32)C1 | enzyme activity, inhibitor | 1 µM | inhibition | 10% |
| CCCCC(=O)Nc1ccc(-c2ccc3ncn(CCC)c(=O)c3c2)cn1 | binding, competition with immobilised ligand | 0.5 µM | remaining binding | 86% |
| C1=C/COCc2cc(ccc2OCCN2CCCC2)Nc2nccc(n2)-c2cccc(c2)COC/1 | cell-free assay | 0.1 µM | remaining signal | 100% |
| N#Cc1ccc(NC(=O)Nc2ccccc2)cc1 | cell-free assay, competition with immobilised ligand | 25 µM | remaining binding | 91% |
| COc1ccc2[nH]c3c4[nH]c5ccc(OC)cc5c4c4c(c3c2c1)C(=O)NC4=O | binding | 1 µM | remaining binding | 12% |
